ChEMBL document CHEMBL2203199, “Heterocycle-functional gramine analogues: solvent- and catalyst-free synthesis and their inhibition activities against cell proliferation” (Eur J Med Chem, 2012)
In brackets after ≈: the same amount, converted by molar mass. Activity calls are given as the source filed them. No cut-off for these calls is given here.

Legend:
SGC-7901 [1] = experiment: Cytotoxicity against human SGC7901 cells after 72 hrs by MTT assay; type: functional, cell-based; details: for IC50: Homo sapiens, SGC-7901, 72 h
In short: (§1)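 Cells seeded at 2 × 10⁴ per well and grown to subconfluence before treatment. MTT (5 mg/mL stock in PBS) added, then 4 h incubation for formazan formation. Formazan dissolved in DMSO and absorbance read at 570 nm. IC50 determined from concentration-dependent inhibition. Assays run in triplicate across three independent experiments, reported as mean ± S.D.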

HepG2 [2] = experiment: Cytotoxicity against human HepG2 cells after 72 hrs by MTT assay; type: functional, cell-based; details: for IC50: Homo sapiens, HepG2, 72 h; in short: as §1
NCI-H460 [3] = experiment: Cytotoxicity against human NCI-H460 cells after 72 hrs by MTT assay; type: functional, cell-based; details: for IC50: Homo sapiens, NCI-H460, 72 h; in short: as §1
BGC-823 [4] = experiment: Cytotoxicity against human BGC823 cells after 72 hrs by MTT assay; type: functional, cell-based; details: for IC50: Homo sapiens, BGC-823, 72 h; in short: as §1
NCI-H460 [5] = experiment: Cytotoxicity against human NCI-H460 cells assessed as growth inhibition at 40 ug/mL after 72 hrs by MTT assay; type: functional; details: NCI-H460, 72 h, read-out: GI
In short: (§2)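 Growth inhibition by MTT after seeding at 2 × 10⁴ cells per well and growth to subconfluence, with 5-FU as positive control. MTT stock 5 mg/mL in PBS, 4 h formazan formation, then DMSO solubilisation and A570 read. Triplicate wells, three independent experiments, mean ± S.D.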

BGC-823 [6] = experiment: Cytotoxicity against human BGC823 cells assessed as growth inhibition at 40 ug/mL after 72 hrs by MTT assay; type: functional; details: BGC-823, 72 h, read-out: GI; in short: as §2
SGC-7901 [7] = experiment: Cytotoxicity against human SGC7901 cells assessed as growth inhibition at 40 ug/mL after 72 hrs by MTT assay; type: functional; details: SGC-7901, 72 h, read-out: GI; in short: as §2
HepG2 [8] = experiment: Cytotoxicity against human HepG2 cells assessed as growth inhibition at 40 ug/mL after 72 hrs by MTT assay; type: functional; details: HepG2, 72 h, read-out: GI; in short: as §2
SGC-7901 [9] = experiment: Cytotoxicity against human SGC7901 cells assessed as change in cell morphology at 20 ug/mL after 48 hrs by inverted microscopy; type: functional, cell-based
NCI-H460 [10] = experiment: Cytotoxicity against human NCI-H460 cells assessed as change in cell morphology at 20 ug/mL after 48 hrs by inverted microscopy; type: functional, cell-based

SMILES	IC50 (SGC-7901 [1])	IC50 (HepG2 [2])	IC50 (NCI-H460 [3])	IC50 (BGC-823 [4])	Activity (HepG2 [2])	Activity (BGC-823 [4])	inhibition of growth at 40 µg/mL (NCI-H460 [5])	inhibition of growth at 40 µg/mL (BGC-823 [6])	inhibition of growth at 40 µg/mL (SGC-7901 [7])	inhibition of growth at 40 µg/mL (HepG2 [8])	Activity (SGC-7901 [9])	Activity (NCI-H460 [10])	growth inhibition (GI) (SGC-7901 [1])	growth inhibition (GI) (HepG2 [2])	growth inhibition (GI) (NCI-H460 [3])	growth inhibition (GI) (BGC-823 [4])
Cn1cc(C(Nc2ccccn2)c2ccccc2Cl)c2ccccc21 (centres undefined)	27.1 µg/mL (≈ 77.9 µM)	26.5 µg/mL (≈ 76.2 µM)	66.7 µg/mL (≈ 192 µM)	39.2 µg/mL (≈ 113 µM)	–	–	–	–	–	–	–	–	–	–	–	–
Fc1ccccc1C(Nc1nc2ccccc2s1)c1c[nH]c2ccccc12 (centres undefined)	9.4 µg/mL (≈ 25.2 µM)	7 µg/mL (≈ 18.7 µM)	12.1 µg/mL (≈ 32.4 µM)	8.1 µg/mL (≈ 21.7 µM)	Dose-dependent effect	Dose-dependent effect	–	–	–	–	–	–	–	–	–	–
Cn1cc(C(Nc2ccccn2)c2ccc(C(F)(F)F)cc2)c2ccccc21 (centres undefined)	13.8 µg/mL (≈ 36.2 µM)	12.9 µg/mL (≈ 33.8 µM)	16 µg/mL (≈ 42 µM)	16.8 µg/mL (≈ 44 µM)	–	–	71.4%	71.4%	71.4%	71.4%	–	–	–	–	–	–
Clc1ccccc1C(Nc1ccccn1)c1c[nH]c2ccccc12 (centres undefined)	14.9 µg/mL (≈ 44.6 µM)	13.1 µg/mL (≈ 39.2 µM)	12.2 µg/mL (≈ 36.5 µM)	22.7 µg/mL (≈ 68 µM)	–	–	71.4%	71.4%	71.4%	71.4%	Active	Active	–	–	–	–
Fc1ccc(C(Nc2ccccn2)c2c[nH]c3ccccc23)cc1 (centres undefined)	21.5 µg/mL (≈ 67.7 µM)	23 µg/mL (≈ 72.5 µM)	24 µg/mL (≈ 75.6 µM)	21.8 µg/mL (≈ 68.7 µM)	–	–	71.4%	71.4%	71.4%	71.4%	–	–	–	–	–	–
O=c1[nH]cc(F)c(=O)[nH]1 [FLUOROURACIL]	8.7 µg/mL (≈ 66.9 µM)	9.3 µg/mL (≈ 71.5 µM)	7.2 µg/mL (≈ 55.4 µM)	8.2 µg/mL (≈ 63 µM)	Dose-dependent effect	Dose-dependent effect	–	–	–	–	–	–	66.8%	66.8%	66.8%	66.8%
Cn1cc(C(Nc2ccccn2)c2ccc(F)cc2)c2ccccc21 (centres undefined)	51.9 µg/mL (≈ 157 µM)	38.6 µg/mL (≈ 116 µM)	49.1 µg/mL (≈ 148 µM)	51.6 µg/mL (≈ 156 µM)	–	–	–	–	–	–	–	–	–	–	–	–
Clc1ccccc1C(Nc1nc2ccccc2s1)c1c[nH]c2ccccc12 (centres undefined)	10.5 µg/mL (≈ 26.9 µM)	9 µg/mL (≈ 23.1 µM)	13.2 µg/mL (≈ 33.9 µM)	8.1 µg/mL (≈ 20.8 µM)	–	–	–	–	–	–	Active	Active	–	–	–	–
Cn1cc(C(Nc2ccccn2)c2ccncc2)c2ccccc21 (centres undefined)	37.9 µg/mL (≈ 121 µM)	42.5 µg/mL (≈ 135 µM)	56 µg/mL (≈ 178 µM)	47.1 µg/mL (≈ 150 µM)	–	–	–	–	–	–	–	–	–	–	–	–
Cn1cc(C(Nc2ccccn2)c2ccccc2F)c2ccccc21 (centres undefined)	86.2 µg/mL (≈ 260 µM)	43.2 µg/mL (≈ 130 µM)	92.6 µg/mL (≈ 279 µM)	64.2 µg/mL (≈ 194 µM)	–	–	–	–	–	–	–	–	–	–	–	–
Fc1ccc(C(c2c[nH]c3ccccc23)n2cncn2)cc1 (centres undefined)	8.2 µg/mL (≈ 28.1 µM)	8.4 µg/mL (≈ 28.7 µM)	10.7 µg/mL (≈ 36.6 µM)	10.3 µg/mL (≈ 35.2 µM)	Dose-dependent effect	Dose-dependent effect	–	–	–	–	–	–	–	–	–	–
Clc1ccc(C(Nc2ccccn2)c2c[nH]c3ccccc23)cc1 (centres undefined)	19.2 µg/mL (≈ 57.5 µM)	18.6 µg/mL (≈ 55.7 µM)	17.4 µg/mL (≈ 52.1 µM)	22.8 µg/mL (≈ 68.3 µM)	–	–	71.4%	71.4%	71.4%	71.4%	–	–	–	–	–	–
Cn1cc(C(Nc2ccccn2)c2ccccn2)c2ccccc21 (centres undefined)	> 100 µg/mL	> 100 µg/mL	> 100 µg/mL	> 100 µg/mL	–	–	–	–	–	–	–	–	–	–	–	–
c1ccc(NC(c2ccncc2)c2c[nH]c3ccccc23)nc1 (centres undefined)	> 100 µg/mL	> 100 µg/mL	> 100 µg/mL	> 100 µg/mL	–	–	–	–	–	–	–	–	–	–	–	–
Fc1ccccc1C(Nc1ccccn1)c1c[nH]c2ccccc12 (centres undefined)	24.5 µg/mL (≈ 77.2 µM)	28.7 µg/mL (≈ 90.4 µM)	24.9 µg/mL (≈ 78.5 µM)	37.6 µg/mL (≈ 118 µM)	–	–	71.4%	71.4%	71.4%	71.4%	–	–	–	–	–	–
c1ccc(C(Nc2ccccn2)c2c[nH]c3ccccc23)cc1 (centres undefined)	24.9 µg/mL (≈ 83.2 µM)	27.6 µg/mL (≈ 92.2 µM)	35.3 µg/mL (≈ 118 µM)	29.4 µg/mL (≈ 98.2 µM)	–	–	–	–	–	–	–	–	–	–	–	–
c1ccc(NC(c2ccccn2)c2c[nH]c3ccccc23)nc1 (centres undefined)	51.4 µg/mL (≈ 171 µM)	> 100 µg/mL	> 100 µg/mL	46.9 µg/mL (≈ 156 µM)	–	–	–	–	–	–	–	–	–	–	–	–
Fc1ccc(C(c2c[nH]c3ccccc23)n2cccn2)cc1 (centres undefined)	8.5 µg/mL (≈ 29.2 µM)	8 µg/mL (≈ 27.5 µM)	8.5 µg/mL (≈ 29.2 µM)	5.7 µg/mL (≈ 19.6 µM)	Dose-dependent effect	Dose-dependent effect	–	–	–	–	Active	Active	–	–	–	–
Cn1cc(C(Nc2nc3ccccc3s2)c2ccccc2F)c2ccccc21 (centres undefined)	> 100 µg/mL	> 100 µg/mL	> 100 µg/mL	> 100 µg/mL	–	–	–	–	–	–	–	–	–	–	–	–
FC(F)(F)c1ccc(C(Nc2ccccn2)c2c[nH]c3ccccc23)cc1 (centres undefined)	13.5 µg/mL (≈ 36.7 µM)	12.1 µg/mL (≈ 32.9 µM)	8.6 µg/mL (≈ 23.4 µM)	10.1 µg/mL (≈ 27.5 µM)	–	–	71.4%	71.4%	71.4%	71.4%	Active	Active	–	–	–	–
CN(C)Cc1c[nH]c2ccccc12 [GRAMINE]	77.3 µg/mL (≈ 444 µM)	> 100 µg/mL	74.5 µg/mL (≈ 428 µM)	62.8 µg/mL (≈ 360 µM)	–	–	–	–	–	–	–	–	–	–	–	–
Cn1cc(C(Nc2ccccn2)c2ccc(Cl)cc2)c2ccccc21 (centres undefined)	25 µg/mL (≈ 71.9 µM)	25.5 µg/mL (≈ 73.3 µM)	32.1 µg/mL (≈ 92.3 µM)	30.8 µg/mL (≈ 88.5 µM)	–	–	–	–	70.8%	73.6%	–	–	–	–	–	–
